BindingDB's records for doi:10.1021/jm00104a019 (Searle Research & Development, 1993)
Where a SMILES comes first, the peptide text is derived from it.

These molecules were tested against Integrin alpha-IIb/beta-3 (Homo sapiens, UniProt P08514+P05106) (assay: Inhibition of platelet aggregation (PRP)).
How it was run: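 Aggregation of platelets in platelet-rich plasma was induced with ADP, and inhibition of this aggregation was measured.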

Integrin alpha-IIb/beta-3, sequence (P05106 27-788 limits assumed): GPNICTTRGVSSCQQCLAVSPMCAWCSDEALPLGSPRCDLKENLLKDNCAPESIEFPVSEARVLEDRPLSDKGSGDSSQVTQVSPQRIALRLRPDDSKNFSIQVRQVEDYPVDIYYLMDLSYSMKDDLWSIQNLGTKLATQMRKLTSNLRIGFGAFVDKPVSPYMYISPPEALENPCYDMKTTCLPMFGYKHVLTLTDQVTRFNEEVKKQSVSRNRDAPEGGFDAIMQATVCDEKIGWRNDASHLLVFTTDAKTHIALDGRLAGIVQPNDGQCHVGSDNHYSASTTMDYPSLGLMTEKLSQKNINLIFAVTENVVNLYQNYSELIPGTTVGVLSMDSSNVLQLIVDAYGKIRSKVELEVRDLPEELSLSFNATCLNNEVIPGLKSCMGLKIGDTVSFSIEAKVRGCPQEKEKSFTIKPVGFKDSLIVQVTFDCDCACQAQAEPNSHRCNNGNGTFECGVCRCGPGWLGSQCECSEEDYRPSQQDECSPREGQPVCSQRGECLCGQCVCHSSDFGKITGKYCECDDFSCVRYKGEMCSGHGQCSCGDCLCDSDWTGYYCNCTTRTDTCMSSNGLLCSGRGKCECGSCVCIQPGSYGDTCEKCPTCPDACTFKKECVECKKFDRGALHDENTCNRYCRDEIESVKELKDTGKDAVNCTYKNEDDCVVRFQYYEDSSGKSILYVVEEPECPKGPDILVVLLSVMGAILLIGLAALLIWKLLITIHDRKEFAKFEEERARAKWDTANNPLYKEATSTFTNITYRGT
Integrin alpha-IIb/beta-3, sequence (P08514 32-887 limits assumed): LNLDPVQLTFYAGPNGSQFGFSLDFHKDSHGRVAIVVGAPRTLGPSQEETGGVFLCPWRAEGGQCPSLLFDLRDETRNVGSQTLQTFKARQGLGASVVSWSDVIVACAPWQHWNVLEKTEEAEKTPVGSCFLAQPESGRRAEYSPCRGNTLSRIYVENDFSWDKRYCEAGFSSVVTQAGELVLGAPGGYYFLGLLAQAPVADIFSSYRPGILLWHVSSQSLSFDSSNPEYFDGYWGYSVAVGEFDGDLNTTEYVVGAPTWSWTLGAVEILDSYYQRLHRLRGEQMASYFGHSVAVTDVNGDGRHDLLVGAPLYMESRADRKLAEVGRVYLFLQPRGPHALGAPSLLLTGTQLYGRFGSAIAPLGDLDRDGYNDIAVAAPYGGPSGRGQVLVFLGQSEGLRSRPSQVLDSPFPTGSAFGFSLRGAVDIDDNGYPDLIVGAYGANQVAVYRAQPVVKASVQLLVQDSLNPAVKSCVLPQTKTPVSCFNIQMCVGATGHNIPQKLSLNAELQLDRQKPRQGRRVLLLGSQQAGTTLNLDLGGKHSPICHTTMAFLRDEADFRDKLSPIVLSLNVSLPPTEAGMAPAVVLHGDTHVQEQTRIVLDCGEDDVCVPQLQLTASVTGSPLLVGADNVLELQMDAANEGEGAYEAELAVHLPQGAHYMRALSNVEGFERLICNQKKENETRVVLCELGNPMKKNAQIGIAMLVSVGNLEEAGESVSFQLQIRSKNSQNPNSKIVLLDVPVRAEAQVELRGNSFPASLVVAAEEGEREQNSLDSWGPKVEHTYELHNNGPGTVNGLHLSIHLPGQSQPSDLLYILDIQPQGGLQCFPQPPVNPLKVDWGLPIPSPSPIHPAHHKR
Integrin alpha-IIb/beta-3, sequence (P08514 891-1039 limits assumed): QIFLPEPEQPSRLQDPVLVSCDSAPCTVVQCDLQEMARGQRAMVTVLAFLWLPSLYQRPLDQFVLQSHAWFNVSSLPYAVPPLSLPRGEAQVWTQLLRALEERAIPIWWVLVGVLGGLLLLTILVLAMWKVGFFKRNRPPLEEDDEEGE

Row | IC50 [µM] | SMILES
1 | 60 | N=C(N)NCCCCCCCC(=O)N[C@@H](CC(=O)O)C(=O)NCCc1ccccc1
2 | 4 | N=C(N)NCCCCCCCC(=O)N[C@@H](CC(=O)O)C(=O)N[C@@H](Cc1ccccc1)c1nnn[nH]1
3 | 40 | NC(N)=NCCC[C@H](N)C(=O)NCC(=O)N[C@@H](CC(=O)O)C(=O)N[C@@H](Cc1ccccc1)C(=O)O (H-RGDF-OH)
4 | 1.6 | N=C(N)NCCCCCCCC(=O)N[C@@H](CC(=O)O)C(=O)N[C@@H](Cc1ccccc1)C(=O)O [N-(1-Carboxy-2-phenyl-ethyl)-3-[8-(diaminomethyl-amino)-octanoylamino]-succinamic acid]
